Assay results from ChEMBL document CHEMBL5150073, “Photocaged DNA-Binding Photosensitizer Enables Photocontrol of Nuclear Entry for Dual-Targeted Photodynamic Therapy” (J Med Chem, 2022).
Calls of active or inactive are those of the source. The rule behind the calls is not given here.

Legend:
Calf thymus DNA [1] = experiment: Binding affinity to calf thymus DNA assessed as reduction in absorbance spectra at 20 uM by fluorescence based analysis; type: nucleic-acid assay; details: Bos taurus
[2] = Drug localization in cytosol of human MCF7 cells assessed as increase in bright green fluorescence of wintergreen excitation at 2 uM incubated for 1 hr in dark by EGFP filter based analysis; type: ADME, subcellular
[3] = (§1) Stability of compound in human A549 cells assessed as esterase-mediated 3-bromo-2-(4-carbamimidoylphenyl)-1H-indole-6-carboxamidine release by measuring cyan fluorescence at 2 uM incubated for 1 hr followed by compound washout and further incubated for 1 hr on heated microscopic stage by DAPI filter based fluorescence analysis; type: ADME, cell-based; details: a549, 1 h
Summary of the method: (§2)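 Cells incubated with compound (2 μM) for 1 h, washed once with PBS, then kept a further 1 h in the dark on a heated microscope stage. Nuclear cyan fluorescence imaged with the DAPI filter set at 0 h and 2 h time points.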

[4] = as §1, with “HeLa” for “A549”; type: ADME, cell-based; summary of the method: as §2
MCF7 [5] = experiment: Induction of ROS production in human MCF7 cells at 2 uM incubated for 1 hr in dark followed by irradiation with 480 nm 2.3 J/cm^2 light for 15 mins with 8 J/cm^2 UV irradiation for 5 mins by DCFH2-DA probe based analysis; type: functional, cell-based; details: time 80.0 min
Summary of the method: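 MCF7 cells incubated with compound (2 μM) 1 h in the dark, washed, loaded with 10 μM DCFH2DA for 30 min, washed. DCF green fluorescence imaged after 480 nm illumination (15 min, 2.3 J cm⁻²), then after added 365 nm UV (5 min, 8.0 J cm⁻²). Mean fluorescence intensity quantified.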

DNA = experiment: Induction of DNA (unknown origin) damage in PBS at pH 7.4 assessed as double strand breaks by measuring production of small DNA fragments at 10 uM irradiated with 480 nm 2.3 J/cm^2 light for 15 mins with 8 J/cm^2 UV irradiation for 5 mins by ethidium bromide staining based agarose gel electrophoresis; type: nucleic-acid assay; details: time 20.0 min
Summary of the method: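 Plasmid dsDNA (70 ng pCMV-PARP1-3xFlag-WT, 7146 bp) in PBS pH 7.4 with compound at 10 μM. Illumination: 480 nm for 15 min (2.3 J cm⁻²), then UV 365 nm lamp for 5 min (8.0 J cm⁻²). Samples denatured, run on 1% agarose gel with ethidium bromide. n = 2.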

MCF7 [6] = experiment: Photocytotoxicity against human MCF7 cells assessed as reduction in cell viability incubated for 1 hr followed by washout and irradiation with 480 nm 2.3 J/cm^2 light for 15 mins with 8 J/cm^2 UV irradiation for 5 mins and measured after 24 hrs by MTT assay; type: functional; details: MCF7, light or radiation study
Summary of the method: (§3)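 Cells (MCF7, A549, HeLa) incubated 1 h with compound (BB probes 0–32 μM, Br-DAPI 0–64 μM) and washed once. Light arms: 480 nm (15 min, 2.3 J cm⁻²) with or without UV (5 min, 8.0 J cm⁻²), or UV only; dark controls unilluminated. Cells kept overnight in growth medium, then MTT read 24 h post-treatment. CC50 taken relative to untreated cells. n = 3.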

A549 = experiment: Selectivity index, ratio of CC50 for photocytotoxicity against human […] cells irradiated with 480 nm 2.3 J/cm^2 light to CC50 for photocytotoxicity against human A549 cells irradiated with 480 nm 2.3 J/cm^2 light and 8 J/cm^2 UV irradiation; type: functional; summary of the method: as §3
[7] = Selectivity index, ratio of CC50 for photocytotoxicity against human HeLa cells irradiated with 480 nm 2.3 J/cm^2 light to CC50 for photocytotoxicity against human HeLa cells irradiated with 480 nm 2.3 J/cm^2 light and 8 J/cm^2 UV irradiation; type: functional; summary of the method: as §3
MCF7 [8] = experiment: Induction of ROS production in human MCF7 cells assessed as increase in green fluorescence signal at 3 uM irradiated with 480 nm 2.3 J/cm^2 light for 15 mins with 16 J 780 nm 2P laser light for 10 seconds by DCFH2-DA probe based analysis; type: functional, cell-based
Summary of the method: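 MCF7 cells given compound at 3 μM and DCFH2DA (10 μM). Uncaged by 480 nm illumination (15 min, 2.3 J cm⁻²). DCF fluorescence imaged before and after 780 nm two-photon laser exposure (10 s, 16 J).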

MCF7 [9] = experiment: Photocytotoxicity against human MCF7 cells assessed as cell death by measuring increase in green fluorescence incubated for 1 hr followed by washout and irradiated with 480 nm 2.3 J/cm^2 light for 15 mins with 48 J 780 nm 2P laser light for 30 seconds and further incubated for 2 hrs by cell viability imaging kit based assay; type: functional; details: dose 0-8 µM, DDE = dose-dependent effect
Summary of the method: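 MCF7 cells given compound at 4 μM. Illuminated with 480 nm light (15 min, 2.3 J cm⁻²) plus 780 nm two-photon laser (30 s, 48 J). Stained 2 h later with a live/dead imaging kit: green dead-cell stain (EGFP filter), blue total-cell stain (DAPI filter). n = 3.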

MCF7 [10] = experiment: (§4) Photocytotoxicity against human MCF7 cells cultured as […] spheroids assessed as cell death by measuring increase in green fluorescence at 10 uM incubated for 1 hr followed by washout and irradiation with 480 nm 2.3 J/cm^2 light for 15 mins with 8 J/cm^2 UV irradiation for 5 mins and incubated overnight by cell viability imaging kit based assay; type: functional
Summary of the method: (§5)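 MCF7 spheroids (~300 μm) grown in ultralow-attachment plates. Compound added to medium at 10 μM final for 1 h, then illuminated: 480 nm (15 min, 2.3 J cm⁻²), 480 nm plus UV (5 min, 8.0 J cm⁻²), or UV only. After overnight incubation, stained with a live/dead imaging kit; dead-cell green mean intensity and spheroid diameter assessed.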

MCF7 [11] = experiment: as §4, with “tumor spheroid shrinkage” for “cell death by measuring increase in green fluorescence”; type: functional; summary of the method: as §5
Calf thymus DNA [12] = experiment: Binding affinity to calf thymus DNA assessed as fold change in fluorescence quenching of 3-bromo-2-(4-carbamimidoylphenyl)-1H-indole-6-carboxamidine; type: nucleic-acid assay; details: Bos taurus
[13] = Photorelease ability in PBS at pH 7.4 assessed as 3-bromo-2-(4-carbamimidoylphenyl)-1H-indole-6-carboxamidine release by measuring change in emission spectra at 1 uM incubated in presence of CT-DNA and irradiated with 3.1 J/cm^2 mercury lamp light for 20 mins; type: functional
[14] = Photorelease activity in PBS at pH 7.4 assessed as 3-bromo-2-(4-carbamimidoylphenyl)-1H-indole-6-carboxamidine release by measuring increase in fluorescence intensity at 50 uM in presence of CT-DNA incubated for 3 hrs under dark condition by RP-HPLC analysis; type: functional
Summary of the method: (§6)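 Samples at 50 μM in PBS pH 7.4 were either kept 3 h at 37 °C in the dark or illuminated 20 min at 480 nm (450–495 nm filter, 3.1 J cm⁻²). Analysed by RP-HPLC on a C18 analytical column with absorbance at 345 nm; retention times recorded. n = 2 independent samples.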

[15] = Photorelease activity in PBS at pH 7.4 assessed as 3-bromo-2-(4-carbamimidoylphenyl)-1H-indole-6-carboxamidine release by measuring time at when peak observed at 50 uM in presence of CT-DNA illuminated with 3.1 J/cm^2 480 nm illumination for 20 mins by RP-HPLC analysis; type: functional; summary of the method: as §6
MCF7 [16] = experiment: Photocytotoxicity against human MCF7 cells cultured as 3D spheroids assessed as fold reduction in diameter of tumor spheroid size at 10 uM incubated for 1 hr followed by washout and irradiation with 480 nm 2.3 J/cm^2 light for 15 mins with 8 J/cm^2 UV irradiation for 5 mins and incubated overnight by cell viability imaging kit based assay

Activity (Calf thymus DNA [1]): Active
Drug uptake [2]: Active
Stability [3]: Stable
Stability [4]: Stable
fold change (FC) (Calf thymus DNA [12]): 4
Compound: CC1=CC(C)=[N+]2C1=C(COC(=O)/N=C(\N)c1ccc3c(Br)c(-c4ccc(C(=N)N)cc4)[nH]c3c1)c1c(C)cc(C)n1[B-]2(C)C
Activity (MCF7 [5]): Active
Activity (DNA): Active
CC50 (MCF7 [6]): 0.47 µM
Ratio (A549): 17
Ratio [7]: 2.2
Activity (MCF7 [8]): Active
Activity (MCF7 [9]): Dde
Activity (MCF7 [10]): Active
Activity (MCF7 [11]): Active
Drug metabolism [13]: Metabolite detected
Drug metabolism [14]: Metabolite not detected
TIME [15]: 0.533 h
Activity (MCF7 [16]): Active
